According to ChEMBL document CHEMBL4513216, “Probing the Open Global Health Chemical Diversity Library for Multistage-Active Starting Points for Next-Generation Antimalarials” (ACS Infect Dis, 2020):

assay: Toxicity liver stage against HepG2, at 10uM; format: cell-based; set-up: test concentration 10 uM, cell line HepG2-A16-CD81EGFP; details: human, HepG2-A16-CD81EGFP cells; read-out: INHIBITION
Method in brief: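 Uninfected HepG2-A16-CD81EGFP cells, 3 × 10^3 per well, 1536-well, plated on prespotted compound at 10 μM final, parasite-free screening media added to match infected plates; puromycin 10 μM positive, DMSO 0.5% negative; run in parallel with 48 h PbLuc assay at 37 °C, 5% CO2; viability by CellTiter-Glo luminescence, normalized to controls.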

SMILES	cytotoxicity at 10 µM [%]
COCCNC(=O)c1ccc2c(=O)n3c(nc2c1)CCCCC3	5.53
CCOC(=O)CNC(=O)NCc1cccn1Cc1ccccc1	9.71
Cc1cnc2n(c1=O)C(CC(=O)NCc1cccnc1)CS2 (configuration not stated)	4.22
COc1ccc(CC(C)(O)CNC(=O)Cc2cccs2)cc1 (configuration not stated)	14.7
COc1ccccc1CN1CCC2(CCC(C(=O)N(C)C)O2)CC1 (configuration not stated)	0.493
N#Cc1ccc(C(=O)N2CCC3(CC2)CC3)cc1	3.56
CCc1ccc2c(C3CN(S(C)(=O)=O)C3)ncn2c1	10.6
Cc1ncoc1C(=O)N1C[C@@H]2CN(CC3CC3)CCO[C@@H]2C1	9.23
Cc1ncsc1CN1C[C@@H]2CN(Cc3cccnc3)CCO[C@@H]2C1	5.05
O=C(NC1CCCCC1)N1C[C@@H]2OCCN(C(=O)c3ccco3)[C@@H]2C1	-152
COCC(=O)N1CC2(CCN(c3ccccc3)C2)C1	10.1
CC(C)NC(=O)[C@H]1C[C@@H]2[C@@H](C1)OCCN2Cc1ccncc1	6.62
CN(C)CCCNC(=O)c1ccccc1NC(=O)c1ccccc1Cl	-0.986
CC(C)C[C@H](NC(=O)Cc1csc(-c2cccc(Cl)c2)n1)C(=O)O	3.51
N#Cc1ccc(OC2CCN(C(=O)c3ccc4c(c3)OCO4)CC2)nc1	-14.7
O=C1CC(c2ccsc2)c2sc(C(=O)O)c(-c3ccccc3)c2N1 (configuration not stated)	15.2
CC(C)Oc1ncnc2c1CCN(Cc1cccs1)CC2	-0.935
CCn1cc(S(=O)(=O)N2CCN(S(=O)(=O)c3ccc(Br)s3)CC2)cn1	6.24
CCc1noc(C2CCCCN2C(=O)c2sccc2C)n1 (configuration not stated)	10.3
CCCn1nc(C)c(C(=O)N(C)[C@@H]2CC[C@@H](OC)[C@@H]2O)c1C	4.36
CN1CCC(c2cc(CCO)ncn2)C1 (configuration not stated)	4.87

SMILES	cytotoxicity at 10 µM [%]
CC(=O)N1CCN(c2ccc(Cl)nn2)C(=O)C1	6.69
O=C(c1ccc(Cl)cc1)N1CCC(N2CCCNC2=O)CC1	8.55
CCc1ccc2c(c1)C(CCNC(=O)CSC(F)(F)F)C(=O)N2 (configuration not stated)	-45.5
CC(C)C(=O)Nc1cccc(OCC(=O)NCc2ccccc2F)c1	-6.19
CC(C)CN(CC(O)c1ccccc1)C(=O)NC(C)C (configuration not stated)	-3.96
Cc1cc(C(=O)N(CC(=O)O)CC(C)C)ccc1F	-6.07
COC(C)c1noc(CN(C)c2ncccn2)n1 (configuration not stated)	7.33
CCC1CN(C)c2ccccc2CN1CCn1cncn1 (configuration not stated)	9.4
Cc1csc(N(C)C(=O)C2CC(=O)N(c3ccccc3Cl)C2)n1 (configuration not stated)	11.8
Cc1cc(C[S+]([O-])Cc2ccccc2F)no1 (configuration not stated)	-3.71
Cc1nnc(CN(C)CC(=O)N2CCCN(C3CCCC3)CC2)n1C	7.1
COCCN(C(=O)c1nc(-c2ccco2)sc1C)C1CC1	-8.96
Cc1ccccc1CC(=O)NS(=O)(=O)c1cccc2cnccc12	-0.601
COc1ccc(N(C)C(=O)c2cccc(S(C)(=O)=O)c2)cn1	7.36
CC(=O)N(Cc1ncc(C)o1)C1CCN(CCn2cccn2)C1 (configuration not stated)	6.49
COc1ccc(CCNC2CCCN(c3ccc(C)nn3)C2)cc1 (configuration not stated)	-3.65
COCCCN(C)C(=O)c1cccc(Nc2cnccn2)c1	-8.43
CC(=O)N1CCN(c2ccnc3c(F)cc(Br)cc23)CC1	13.6
CCNC(=O)N(C)CCCc1n[nH]c(N)c1C#N	10.3
CC(C)(C)CN(CCC#N)Cn1cc(Cl)cn1	6.29
CC1(C)CN(CC(F)(F)F)CCN1CC(=O)N1CCCCC1	13.2

SMILES	cytotoxicity at 10 µM [%]
Fc1ccc(C2CN(c3ncnc4[nH]ncc34)CCO2)cc1 (configuration not stated)	27.1
CN(CC(=O)NCc1ccco1)Cc1nc2c(s1)CCCC2	13.6
Cc1sc(Br)cc1S(=O)(=O)NCc1ccccn1	-3.85
CCc1ncc(C(=O)NC(C)(C)C(=O)OC)s1	5.01
CC(=O)N1CCN(C(=O)CNc2c(C)cccc2OC(F)F)CC1	3.24
Cc1nc(CSCc2ccc(OCC(F)(F)F)nc2)no1	-2.34
CCC1COCCN1C(=O)NCc1nccn1Cc1ccccc1 (configuration not stated)	-0.457
Cc1ccc(S(=O)(=O)N2CCN(C)c3ccncc32)cc1F	9.21
Cc1nn(C)c(N(C)C)c1CNCc1cccnc1	6
CC(C)n1ccc(-c2cc(C(=O)N3CCCC3)c3ccccn23)n1	-2.7
Cc1noc(C)c1C(=O)N1CC[C@H]2C[C@@H](c3nccs3)O[C@@H]2C1	-1.62
Cc1nn(C)cc1-c1ccnc(N2CCN(c3cnccn3)CC2)n1	7.26
COc1ccccc1N1CCN(Cc2nccc(OC)c2OC)CC1=O	-4
Cc1cc(NCc2ccc(C#N)cc2)n2nc(C)cc2n1	-10.9
Cc1nc(N(Cc2ccncc2)CC2CCCO2)c2ccsc2n1 (configuration not stated)	-155
O=C(O)c1cc(-c2ccoc2)cc(S(=O)(=O)N2CCSCC2)c1	0.49
CCN(C)c1nccc(N2CCN[C@H]3CS(=O)(=O)C[C@H]32)n1	7.85
Cc1nc(CN(C)CC2CCCN(CCc3ccc(Cl)cc3)C2)no1 (configuration not stated)	8.15
CC(C)n1cc(CN(C)C[C@@H]2CCCN3CCCC[C@H]23)cn1	0.276
CCS(=O)(=O)c1ncc(CN2CCOCC2)n1CCCc1ccccc1	7.57
CCC(CO)N(Cc1ccsc1)Cc1ccc(-c2ccn[nH]2)s1 (configuration not stated)	-1.37

SMILES	cytotoxicity at 10 µM [%]
COC(C)(C)C(=O)NCC1CCN(Cc2cc3ccccc3[nH]2)C1 (configuration not stated)	5.85
Cc1cc(N2CCC(n3cc(CCCO)nn3)CC2)ccn1	3.6
CC(C1CCN(Cc2cnn(C)c2C2CC2)CC1)N1CCCC1 (configuration not stated)	6.29
CC(C)CNC(=O)CN(C)S(C)(=O)=O	13.7
COc1ccc(-c2nccnc2C2CCN(C(C)=O)CC2)cc1	-4.43
CS(=O)(=O)N1CCC(C(=O)NC(Cc2ccsc2)c2ccccn2)CC1 (configuration not stated)	-2.91
COc1ccccc1N1CCC(CNCc2ccc(C#N)cc2)C1 (configuration not stated)	-12.1
O=C(CCc1nc2ccccc2[nH]1)N1CCCC(n2cccn2)C1 (configuration not stated)	-15.9
c1ccc(-c2cnc(CN3CCCC3Cn3cccn3)o2)cc1 (configuration not stated)	-13.6
O=C1OCCC1N1CCN(C(=O)Cc2ccccc2Cl)CC1 (configuration not stated)	-9.2
COc1cc(C(C)=O)ccc1OCC(=O)N(C)Cc1cnn(C)c1	-3.88
COCCN1CCC(CNC(=O)C2(c3cc(C)cc(C)c3)CCC2)C1 (configuration not stated)	-7.4
CC(C)c1nc(C2CCCN(C(=O)CCCn3cncn3)C2)no1 (configuration not stated)	-3.29
O=C(NCCNc1ncccn1)C1CCN(CC(F)(F)F)CC1	-5.6
COc1ccc(F)cc1C(C)NC(=O)Cn1ccc(=O)n(C)c1=O (configuration not stated)	-8.35
CC(=O)N1CCN(Cc2ccncc2)CC2(CC(=O)N(C)C2)C1 (configuration not stated)	-1.83
O=C(NCc1ccccn1)[C@H]1COC[C@H]2CN(c3ncccn3)C[C@H]21	9.19
COCCN1CCC2(CC1)CC1(CCN(S(C)(=O)=O)CC1)N(C)C2=O	0.964
Cn1cnc(S(=O)(=O)N2C[C@H](OCC3CC3)[C@H]3OCCC[C@H]32)c1	-149
